The subject of data set [1] is Plasma. Kind of data set: Drug uptake in Sprague-Dawley rat plasma treated with (S)-Isopropyl 2-(((R)-(((2R,3S,5R)-5-(5-fluoro-2,4-dioxo-3,4-dihydropyrimidin-1(2H)-yl)-3-hydroxytetrahydrofuran-2-yl)methoxy)((2-methylbenzyl)oxy)phosphoryl)amino)propanoate. Type of data set: ADME, cell-free.
Data set [2] relates to Liver. Kind of data set: Drug uptake in Sprague-Dawley rat liver treated with (S)-Isopropyl 2-(((R)-(((2R,3S,5R)-5-(5-fluoro-2,4-dioxo-3,4-dihydropyrimidin-1(2H)-yl)-3-hydroxytetrahydrofuran-2-yl)methoxy)((2-methylbenzyl)oxy)phosphoryl)amino)propanoate. The format is ADME, tissue-based. The note with it: in vivo.
Data set [3] deals with Liver. Kind of data set: AUC (infinity) in Sprague-Dawley rat liver assessed as FdUMP formation at 23.62 mg/kg administered through oral gavage measured up to 24 hrs by HPLC-MS/MS analysis. Type of data set: ADME, organism-based. Details: dose 23.62 mg/kg, time infinity, route oral. The note with it: in vivo. The essentials: (§1)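 Male Sprague-Dawley rats (220 ± 20 g), single gavage of 0.096 mmol/kg. FDUR was dosed in H2O; the prodrugs were dosed in 20% hydroxypropyl-β-cyclodextrin. n = 3 per time point, sampled at 0.25–24 h. Plasma (EDTA-K2, cardiac puncture) and freeze-clamped liver were homogenized in 20 mM EDTA-K2/70% MeOH. Analytes measured by HPLC-MS/MS in ESI negative mode.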

In data set [4] the test system is Liver. Kind of data set: Cmax in Sprague-Dawley rat liver assessed as 5-FU formation at 23.62 mg/kg administered through oral gavage measured up to 24 hrs by HPLC-MS/MS analysis. Type of data set: ADME, organism-based. Set-up: dose 23.62 mg/kg, route oral. The note with it: in vivo. The procedure, abridged: as §1
Data set [5] deals with Plasma. Kind of data set: Cmax in Sprague-Dawley rat plasma assessed as FDUR formation at 23.62 mg/kg administered through oral gavage measured up to 24 hrs by HPLC-MS/MS analysis. The format is ADME, organism-based. Set-up: dose 23.62 mg/kg, route oral. The note with it: in vivo. The essentials:
as §1

Data set [6] deals with Liver. Kind of data set: Cmax in Sprague-Dawley rat liver assessed as FdUMP formation at 23.62 mg/kg administered through oral gavage measured up to 24 hrs by HPLC-MS/MS analysis. Details: dose 23.62 mg/kg, route oral. The note with it: in vivo. Type of data set: ADME, organism-based. The procedure, abridged:
as §1

Data set [7] can be described thus: Ratio of FdUMP AUC (infinity) in Sprague-Dawley rat liver to FDUR AUC (infinity) in Sprague-Dawley rat plasma at 23.62 mg/kg administered through oral gavage. The note with it: in vivo. Type of data set: ADME, organism-based.
Data set [8] concerns Plasma. Kind of data set: AUC (infinity) in Sprague-Dawley rat plasma assessed as FDUR formation at 23.62 mg/kg administered through oral gavage measured up to 24 hrs by HPLC-MS/MS analysis. The format is ADME, organism-based. Details: dose 23.62 mg/kg, time infinity, route oral. The note with it: in vivo. The essentials:
as §1

The test system of data set [9] is Plasma. Kind of data set: Cmax in Sprague-Dawley rat plasma assessed as 5-FU formation at 23.62 mg/kg administered through oral gavage measured up to 24 hrs by HPLC-MS/MS analysis. The note with it: in vivo. Type of data set: ADME, organism-based. Details: dose 23.62 mg/kg, route oral. The essentials:
as §1

The test system of data set [10] is Liver. Kind of data set: AUC (infinity) in Sprague-Dawley rat liver assessed as 5-FU formation at 23.62 mg/kg administered through oral gavage measured up to 24 hrs by HPLC-MS/MS analysis. Type of data set: ADME, organism-based. The note with it: in vivo. Details: dose 23.62 mg/kg, time infinity, route oral. The essentials:
as §1

In data set [11] the test system is Plasma. Kind of data set: AUC (infinity) in Sprague-Dawley rat plasma assessed as 5-FU formation at 23.62 mg/kg administered through oral gavage measured up to 24 hrs by HPLC-MS/MS analysis. The format is ADME, organism-based. Details: dose 23.62 mg/kg, route oral, time infinity. The note with it: in vivo. The procedure, abridged: as §1
Data set [12] relates to Liver. Kind of data set: Drug uptake in Sprague-Dawley rat liver S9 fraction treated with (S)-Isopropyl 2-(((R)-(((2R,3S,5R)-5-(5-fluoro-2,4-dioxo-3,4-dihydropyrimidin-1(2H)-yl)-3-hydroxytetrahydrofuran-2-yl)methoxy)((2-methylbenzyl)oxy)phosphoryl)amino)propanoate at 20 ug/mL after 20 mins by HPLC-MS/MS analysis in absence of NADPH. Type of data set: ADME. The note with it: s9, 20 min. The essentials:
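Rat liver S9 (10 mg/mL) incubated with compound at 20 μg/mL. Parent, intermediate A and FdUMP followed over time by HPLC-MS/MS. Negative control run without NADPH.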

In the case of `Cc1ccccc1C(=O)NCC(=O)O`, the Drug uptake entry in data set [1] and in data set [2] was “metabolite_detected” in each case.

`O=c1[nH]c(=O)n([C@H]2C[C@H](O)[C@@H](CO)O2)cc1F` [FLOXURIDINE]: the AUC is below 34 ng·h/g in [3], 308 ng·h/mL in [8], 232 ng·h/g in data set [10] and 209 ng·h/mL in [11]. Also, the Cmax – broadly, the maximum level reached in the sampled fluid or tissue – in data set [4] is 60 ng/g; in [5], 180 ng/mL; in data set [6] it was 9 ng/g; in [9], 169 ng/mL. In addition, the “Ratio AUC” value in data set [7] is listed as below 0.11.

Turning to `Cc1ccccc1C(=O)O` [TOLUIC ACID], the Drug metabolism entry in data set [12] is on record as “metabolite_detected”.

The values above are taken from ChEMBL document CHEMBL3813647, “Discovery of an Orally Active and Liver-Targeted Prodrug of 5-Fluoro-2'-Deoxyuridine for the Treatment of Hepatocellular Carcinoma” (J Med Chem, 2016).
